Assay results from the EternaBench riboswitch data.

Tested on: MS2 coat protein
Assay: apparent Kd, MS2 coat protein; higher = weaker binding; RNA-MaP array; FMN 200 µM where present
Summary of the method: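 On Illumina sequencing-chip clusters, designs were transcribed by stalled E. coli RNA polymerase and titrated with SNAP-549-labelled MS2 coat protein (0.7 or 1.5 nM, doubling to 3 µM), without and then with constant ligand, in 100 mM Tris-HCl pH 7.5, 80 mM KCl, 4 mM MgCl2, BSA, DTT, yeast tRNA and Tween-20. Apparent Kd is the median of filtered per-cluster curve fits to green signal normalised to red-channel RNA signal and control-cluster median Fmax.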

[1] = designed as: OFF switch for flavin mononucleotide, no ligand
[2] = ligand present: flavin mononucleotide, designed as: OFF switch for flavin mononucleotide
[3] = designed as: ON switch for flavin mononucleotide, no ligand
[4] = ligand present: flavin mononucleotide, designed as: ON switch for flavin mononucleotide

Row | Sequence | apparent Kd [1] [nM] | apparent Kd [2] [nM] | apparent Kd [3] [nM] | apparent Kd [4] [nM]
1 | GCUGCGCGAGGAUAUGCGGUUUGUGCUUUGGGCCCUGGCGUACAUGAGGAUCACCCAUGUAGAAGGCGUGUGGG | 43.6 | 38.4 |  | 
2 | AUUUUGUGAGGAUAUGUGGCUUCGAUCGUAAAAUCGAGGCUACAGAAGGCACAUGAGGAUCACCCAUGUUCCUA | 19 | 205 |  | 
3 | GCCGAAUGAACAUGAGGAUCACCCAUGUACAGGAAACUGAAUGAGGAUAUCCAUAGCAAAGCUAUGGAGAAGGCAUGGGUCGGC |  |  | 465 | 99.7
4 | GCUGGGUAGGCAGGAUAUCCUCGCGCAAACACAUGAGGAUCACCCAUGUACACAAAACGUGAUAUGGAGAAGGGCCGACCCACA |  |  | 22.4 | 5.72
5 | UCAAGUAUGUAGGAUAUCGAUGUCUGCGGACAUCGAGAAGGACGUACAUGAGGAUCACCCAUGUAACUUGCAUG | 107 | 79.4 |  | 
6 | AUUUAGUGCGAGAAGGCGUGGUCACAUGAGGAUCACCCAUGUCAGUACACGAGGAUAUCGAUUCACUGUGUUAAUACAAGUGAC |  |  | 77.9 | 6.68
7 | AUACACACGACAGGAUAUGGAAUGUAAGCUCAGAGACAUGAGGAUCACCCAUGUACCUGUCUUGCCCAGAAGGGUCGCAAAAGA |  |  | 327 | 64.5
8 | ACAUGAGGAUCUCCCAUGUAAAAUUAGGAUAUAUGACUGCACAUGAGGAUCACCCAUGUUCUACCGUAGAAGGGAUAAAUAAUU |  |  | 516 | 427
9 | UGUGCGUAUGUGAGGAUAUGCUGGUCCUUGGAUCAGCAGAAGGCACAUGAGGAUCACCCAUGUGGUGUCGUACG | 114 | 185 |  | 
10 | GGUGCACGCACAGGAUAUCCGGCGGCGCUCGUCGGAGAAGGGUGACAUGAGGAUCACCCAUGUACGUGCAACUCAGUUUGAGUG |  |  | 42.5 | 33.9
11 | AUCAGUACGUGAGGAUAUGCGUUACUGCGAAAGCAGUACGGUAAGAUCACAUGAGGAUCACCCAUGUAGAAGGCACGAACUGAU | 18.9 | 37.5 |  | 
12 | CAUUAUUAUCGAGGAUAUCCUAUUGAAAUUCUGGGAGAAGGCGGACUCAACAUGAGGAUCACCCAUGUGGGACGGAUGCUAGGG | 22.9 | 20 |  | 
13 | GUGGUCAGACAUGAGGAUCACCCAUGUGGAAUAAAUAACAGACAGGAUAUCAAAUAUAGGAUAUAUGAGAAGGGUCGAUUGGUG |  |  | 99.5 | 84.3
14 | AACAAACAUGAGGAUCACCCAUGUGAGGAUAUCGAAACAACAAACAACAAACAACAAACGAGAAGGCGCAACAA | 29.1 | 27.6 |  | 
15 | GCCAUCGCAUGAGGAUAUGGCACCGUUUCGGUGCCAGAAGGCAUGUCAAAUGACAUGAGGAUCACCCAUGUAGUUAAGAUGGCC |  |  | 157 | 13
16 | GUGCCUUGGGAGAAGGUUAUUGGCAAAGCUAUUAAAGGAUAUUCAUACCGGAAACGGACAUGAGGAUCACCCAUGUGGCACAAA |  |  | 752 | 208
17 | UCGGUGCGAGGAUAUACGUUUGCGCGUUUUCGUUUGCGCGUACAUGAGGAUCACCCAUGUAGAAGGCGCGCGGC | 12.4 | 13.7 |  | 
18 | AACUAGUCAGGAUAUACGAACAUGUCAAAAAACAUGAAGGGACAUGAGGAUCACCCAUGUAGAAGGGACUAGCA | 37.8 | 223 |  | 
19 | AAGAAACAUGAGGAUCACCCAUGUGAGGAUAUACGAUGCUAAGCGUAAGCUUAGUAUCGUAGAAGGCACAAAGG | 131 | 311 |  | 
20 | UGGUACUAGGGAGGAUAUGGGAAGAUACAUGAGGAUCACCCAUGUUUAAGAAUGCCGAGAGGCAACUAGAAGGCCCUAGUACUU |  |  | 448 | 20.2
21 | GCUAUUGAUGUAGGAUAUGAUAUAGAAACUAUGUCAGAAGGACAUGAGGAUCACCCAUGUCAAUGGAUGGAGAGAAGAGAUGGC | 28 | 30.7 |  | 
22 | GGAUAGGACAGAGGAUAUACGUGCUAGAGAUACUAGCAAAAGUUCCUCACAUGAGGAUCACCCAUGUAGAAGGCUGUCCUAUCG | 65.5 | 214 |  | 
23 | GGAUCGAAUGUGAGGAUAUACCUAUGGAAACAUAGGUAGAAGGCACAUGAGGAUCACCCAUGUCCUAACGGUCC | 419 | 456 |  | 
24 | UGGUACUAGGGAGGAUAUGGGAAGAUACAUGAGGAUCACCCAUGUUUAAGAAUGGCGAGAGGCAACUAGAAGGCCCUAGUACCU |  |  | 271 | 15.6
25 | UCAGGCUUCGAGAAGGACAUGAAUCGUAGCAUUGCUACGAUGAAACAUACAUGAGGAUCACCCAUGUAGGAUAUCGGAGUCUGC | 5.14 | 5.55 |  | 
26 | GGAUAGGACAGAGGAUAUACGUGCUAGAGAUACUAUCAAAAUUUCCUCACAUGAGGAUCACCCAUGUAGAAGGCUGUCCUAUCG | 270 | 52.1 |  | 
27 | CUGCUGAAGCUUUGCUUUAGUCGUACAUGAGGAUCACCCAUGUAGGAUAUGGUAGGCUUUGCUUACUAGAAGGAUAGAGUGGUC | 52.6 | 27.6 |  | 
28 | CAGCGCUGUCGAGAGGAUAUGCGGUGAUGGACAUGAGGAUCACCCAUGUAAGCGAUAGCAUUACGGCAGAAGGCUCUGCAGCUGC |  |  | 25.1 | 17.4

Row | Sequence | apparent Kd [1] [nM] | apparent Kd [2] [nM] | apparent Kd [3] [nM] | apparent Kd [4] [nM]
29 | UUAUCUAUGUAAGGAUAUCGAUGAUAUACGCAUCCGACAUGAGGAUCACCCAUGUUUUAUUUUGUCGAGAAGGUACAUUGUCGG |  |  | 61.1 | 53.5
30 | AGAAGAACAUGAGGAUCACCCAUGUUCCUGCUGCUCCACAGACAGGAUAUGGGUGUCGUCGACAAUCAGAAGGGUUCGCGGAGC |  |  | 34.9 | 27.5
31 | CGCUUUGUACAUGAGGAUCACCCAUGUUAAUAUGUGGUAGUCAGAAGGCAUUGUUUGAGAUAUUAUGAGGAUAUGAUUAGUCUG |  |  | 73.2 | 43.6
32 | CCUCCGUAUUAGGAUAUCGUCCAGGAAACUGGACGAGAAGGAAUGACAUGAGGAUCACCCAUGUUAACGUGAUG | 21.5 | 50 |  | 
33 | GAUAAGGGCGAGGAUAUGCCAUUGGCUGAGGUCGUAGAAGGUGCCACAUGAGGAUCACCCAUGUAUCAAGUACG | 34.5 | 32.4 |  | 
34 | GCUGCGUAUGCAGGAUAUACAUGAGGAUCACCCAUGUAACUCGAACUCUAAGCGGGUGCGCGCAUGUAGAAGGGCAGGCGAGCC | 35.5 | 51.2 |  | 
35 | AUAAGCUCGUCAGGAUAUACGUCACUGCUUCGGCAGUGAGGUAUGAUCACAUGAGGAUCACCCAUGUAGAAGGGACGAGCUUAU | 5.63 | 8.57 |  | 
36 | GGUUGGCGAGGAUAUACAUGAGGAUCACCCAUGUGGUCCUGCGGUAGAAUCGCCCUUUGUAGAAGGCGCGGGUC | 69.5 | 72 |  | 
37 | GUACAUGAGCAGAAGGGCAUUUAAUUAGAUUUUUAUGUUGAUCAGAUAUGCAGGAUAUGUUAAACAUGAGGAUCACCCAUGUAC |  |  | 235 | 44.2
38 | AGUGUCAUCGAGAAGGCCUCAACAUGAGGAUCACCCAUGUUGUAAAAUGGGAGGAUAUCGAUGAUACAGCUACGUUUCGUAGCA |  |  | 11.3 | 4.88
39 | ACAAAUGGAGGAUAUACAUGAGGAUCACCCAUGUUUAUCCUACAUGUGUGAUAAUAAUGUAGAAGGCCAUAUGA | 15.9 | 12.5 |  | 
40 | CAGCGAAAGUAGAAGGCAGUACUGAUACAGUACUGAGGAUAUACAUGAGGAUCACCCAUGUUCUUCAGCUGGAAAUAAAUAAAA | 8.02 | 124 |  | 
41 | UUGAGGUCAGGAUAUGCAUGGCGGGACUUGCGUCGUGGCGUGGAGAAGGGACAUGAGGAUCACCCAUGUGGAGC | 55.6 | 62 |  | 
42 | GCCAGUUAUGUAGGAUAUGCGAAGCGAGCCUGAGCAGAAGGACAUGAGGAUCACCCAUGUGUUGCGGUUUGAGUACUGAUCGCU | 24.4 | 89.4 |  | 
43 | GGAUGACAUAGUCAUCCUUAACGAACAUGAGGAUCACCCAUGUAGGAUAUGCUACUCAACGAGUAGCAGAAGGACAUGUGUCUU | 26.5 | 142 |  | 
44 | GUAGCAUACCGAGGAUAUUCAGGGCGUAAAUAAACAUGAGGAUCACCCAUGUGGCGAAAGCCUAGGGAGAAGGCGGAAUGCUAC |  |  | 17.1 | 16.8
45 | GAUCUACAUGAGGAUCACCCAUGUAAGGAUAUCGUCACUGGAGCUUCGGCUCCAGUGACGAGAAGGUACAAUUA | 28.8 | 32.1 |  | 
46 | UUGCCUCAGAACAUGAGGAUCACCCAUGUGCUGCGGGCAACGUAGGAUAUGAUGGCGUGACGCCAUCAGAAGGAUGAUGGUACC |  |  | 5.92 | 6.15
47 | UAAUAAUAAUGAGGAUAUAUACAACAUGAGGAUCACCCAUGUACCCAUGUAGUAGAAGGCAUAUUUUUUGUUAAUAACAUAACU |  |  | 53.8 | 32.1
48 | UGGAAGGUAUGAGGAUAUGCAUGCGAAACGCAUGCAGAAGGCAUGUCAAUAGACAUGAGGAUCACCCAUGUAUUAUCCUUCCAA |  |  | 455 | 41.7
49 | AAUGGUGGAGGAUAUACAUGAGGAUCACCCAUGUAAAUCACACAUGUGGUCAACGCAUGUAGAAGGCCACUAAA | 62.5 | 104 |  | 
50 | CAUUCAUGUCUAGGAUAUGAGUGACAAGCGCGAAGUUUUUUCGCCGCUAGCUCAGAAGGAGACAUGAGGAUCACCCAUGUAAGG | 24.1 | 9.96 |  | 
51 | GCUCUACAUGAGGAUCACCCAUGUUCGGACGCACGAGGAUAUGCAUGGGCGAAAGCUGGUGCAGAAGGCGUGGGAC |  |  | 209 | 33.4
52 | AGUAACAGAGGAUAUACUAUUUUAUGUAUUUAUUAUUUUAAACAUGAGGAUCACCCAUGUAGAAGGCUGAAUGA | 24.7 | 22.8 |  | 
53 | UUGGACGGCGUAGGAUAUGUAGGAUAUUCCUACAUGAGGAUCACCCAUGUUGACAUGGAAGAAGGACAGAAGGACGAUGUCCAU |  |  | 303 | 4.94
54 | UGCGGAAUCACAGGAUAUGCGGGAAGAACGAUACCGUACAUGAGGAUCACCCAUGUGGCGGCAAAGCAGAAGGGUGGUUCUCGC |  |  | 8.42 | 5.79
55 | UGGCUACAUGAGGAUCACCCAUGUCAGGAUAUGCCGUUAAAUUAACAUCAACGUACGGGUAGAAGGGACUGCGU | 24.3 | 23 |  | 
